Compounds with a hit are over-represented: about 2.9% of the library has one in this group of screens.
CHO-K1 Ca PAM = counter-screen for M1 PAMs: effect in parental CHO-K1 cells | ATP EC20, Fluo-8 calcium fluorescence; 0% at ATP EC20, 100% at ATP max | actives 0.02% (n = 360,000) | activation, % at 3 µM;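 active means activation above the run cutoff, the mean activation of all test compounds plus 3 SD, cut at about 40% in these data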;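 further: peak over basal fluorescence ratio in a 140 s read after ATP addition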
OX1R antag-1 = antagonists of human orexin 1 receptor. actives 0.43% (n = 330,000). O43613. AID 434989. CHO/OX1R cells, Fluo-8 calcium fluorescence, orexin A. inhibition, % at 5 µM;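 active means inhibition above its plate's threshold, mean inhibition of all tested compounds on the plate plus 3 SD, cut at about 37% in these data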;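 further: 0% = orexin A challenge wells and 100% = SB-334867-A antagonist wells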
Target sequence (O43613 whole entry, looked up): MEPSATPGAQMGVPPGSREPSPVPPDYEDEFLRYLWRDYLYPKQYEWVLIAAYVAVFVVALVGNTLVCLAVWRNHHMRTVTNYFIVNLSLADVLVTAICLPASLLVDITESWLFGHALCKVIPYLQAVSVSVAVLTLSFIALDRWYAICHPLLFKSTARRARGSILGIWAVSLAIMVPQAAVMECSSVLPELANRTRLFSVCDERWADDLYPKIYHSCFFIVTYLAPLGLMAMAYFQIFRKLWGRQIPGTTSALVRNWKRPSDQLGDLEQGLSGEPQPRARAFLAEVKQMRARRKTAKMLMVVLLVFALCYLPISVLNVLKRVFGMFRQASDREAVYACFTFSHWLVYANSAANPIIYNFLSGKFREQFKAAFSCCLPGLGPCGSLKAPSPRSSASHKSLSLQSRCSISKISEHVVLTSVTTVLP
OX1R antag-2 = antagonists of human orexin 1 receptor (OX1R); OX1R-expressing cells, FRET antagonist read-out; inhibition, % at 6.6 µM; O43613; AID 485270; actives 1.8% (n = 330,000); in the data active means inhibition mostly above about 38%, no sharp cut-off; inactive means mostly below about 40%;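 further: 0% = agonist challenge alone and 100% = reference antagonist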
CHO-K1 Ca ag = M1 agonist counterscreen hit in parental CHO-K1 cells; Fluo-8 calcium fluorescence; scaled to maximal ATP response, vehicle zero; activation, % at 3 µM; actives 0.48% (n = 360,000); in the data active means activation above about 15%;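 further: untransfected CHO-K1 host cells lacking M1 receptor as counterscreen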
CHO-K1 Ca antag = nonselective inhibitor or artifact in parental CHO-K1 cells. AID 602250. ATP-induced calcium, Fluo-8 fluorescence. inhibition, % at 3 µM. actives 0.6% (n = 360,000);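 active means inhibition above a per-plate cutoff, the plate's mean sample inhibition plus 3 SD, cut at about 24% in these data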;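 further: 0% = DMSO plus EC80 ATP and 100% = DMSO alone without ATP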
CHO parental Ca = counter-screen for OX1R antagonists: effect in parental CHO cells | actives 0.63% (n = 330,000) | parental CHO-K1, ATP-induced calcium, Fluo-8 fluorescence | inhibition, % at 5.6 µM;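 active means inhibition above that plate's mean sample inhibition plus 3 SD, cut at about 26% in these data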;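 further: 0% = ATP-challenged DMSO wells and 100% = DMSO wells without ATP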
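Test system: untransfected parental CHO cell line. Compound: one dose, 5.6 µM nominal. Detection: intracellular calcium via Fluo-8 no-wash fluorescent dye. Measure: % inhibition. Benchmarks: ATP-challenged DMSO wells low, unchallenged DMSO wells high.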
Numbers without * were called inactive; / = no result shown.

SMILES	CHO-K1 Ca PAM	OX1R antag-1	OX1R antag-2	CHO-K1 Ca ag	CHO-K1 Ca antag	CHO parental Ca
O=C(COc1ccc(Br)cc1)N(Cc1nnc(-c2ccccc2Cl)o1)C1CC1	7	/	/	5	-6	/
O=C(NC(Cc1ccc2c(c1)OCO2)C(=O)NC(Cc1ccccc1)C(=O)O)c1ccccc1 (stereo not drawn)	-6	-4	2	0	25*	4
COc1ccc2cc3cc(C(=O)NCC4CCCO4)oc3nc2c1 (stereo not drawn)	14	-4	74*	1	-7	-10
COc1ccccc1NC(=O)CC1S/C(=N/N=C2\CCCc3ccccc32)NC1=O (stereo not drawn)	15	20	54*	0	-15	6
CC(C)Sc1nc(-c2cccs2)nc2cc(Cl)ccc12	13	/	/	9	0	/
Cc1cnc(N2C(=O)c3ccc([N+](=O)[O-])cc3C2=O)s1	-14	-6	52	0	-13	-24
C/C(=N\NC(=O)CCc1c[nH]c2ccccc12)c1ccc([N+](=O)[O-])cc1	13	-9	59*	1	-5	0
CC(=O)Nc1cc(-c2cccnc2)cn2c(-c3cccc(C(F)(F)F)c3)cnc12	0	/	/	1	-5	/
CCOc1ccc(-c2c(=O)n(OCc3ccccn3)c3ccccc3[n+]2[O-])cc1	21	5	62*	1	-6	-8
O=C(Nc1ncccn1)c1ccc([N+](=O)[O-])cc1	-7	-12	58*	0	2	-10
CCCCc1c(-c2ccccc2OC)ncn1CCc1ccccc1	11	/	/	10	-18	/
COc1ccc(N(CC(=O)NCCC2=CCCCC2)S(=O)(=O)c2ccccc2)cc1OC	11	2	54	1	-11	-15
Cc1ccc(F)c(Cn2cnc3c(cnn3C(C)(C)C)c2=O)c1Cl	-15	14	8	3	1	-9
CCOC(=O)C1=CCN(S(=O)(=O)c2ccc(Br)cc2)C1c1ccc(C)cc1 (stereo not drawn)	11	/	/	0	1	/
CCn1c(O)c(/C=C2\C=NN=C2c2ccccc2)sc1=S	4	-15	25	1	0	-37
COc1cc(/C=C/C(=O)OCC(=O)Nc2cc(C)on2)ccc1OCC#N	18	/	/	2	-4	/
CCCOC(=O)/C(=C\c1ccc([N+](=O)[O-])o1)NC(=O)c1ccccc1	9	-18	49	1	-12	-12
C/C(CCCO)=N/Nc1ccc([N+](=O)[O-])cc1[N+](=O)[O-]	11	15	44*	8	2	4
N/C(=N\OC(=O)/C=C/c1ccccc1)c1ccccc1	11	-16	9	0	-11	-8
COc1ccc(-c2c(=O)n(OC)c3ccccc3[n+]2[O-])cc1OC	5	-17	44*	0	-12	-7
O=[N+]([O-])c1ccc(-n2nnnc2-c2ccccc2)c([N+](=O)[O-])c1	19	-15	60	1	-10	-12
CCc1nn(CCCC(=O)NCc2ccccc2Br)c(=O)c2cc3occc3n12	20	-29	17	3	-14	-22
N#Cc1cc(C(=O)c2cc(F)ccc2O)cn(-c2nccs2)c1=O	-9	28	0	55*	21	37*
CCOc1cc(/C=N/n2cnnc2)ccc1OC(=O)c1cccc([N+](=O)[O-])c1	-9	-17	40	1	31*	-11
CCn1cc(C(=O)N2CCN(c3ccc([N+](=O)[O-])cc3)CC2)c(=O)c2ccc(C)nc21	19	-34	45*	0	-11	4
SMILES	CHO-K1 Ca PAM	OX1R antag-1	OX1R antag-2	CHO-K1 Ca ag	CHO-K1 Ca antag	CHO parental Ca
COc1ccc(/C=N/NC(=O)c2ccoc2C)cc1COc1c(C)cccc1C	9	51*	37	3	6	74*
S=C(NCCc1ccncc1)Nc1cccc2ccccc12	-18	-2	11	0	27*	-3
Cc1cc(C)cc(Nc2ccc([N+](=O)[O-])nc2[N+](=O)[O-])c1	11	-18	61*	7	-1	-11
CCOc1ccccc1NC(=O)C(Sc1nnc2ccccn12)c1ccccc1 (stereo not drawn)	22	-6	41*	1	-12	-15
CCn1c(SCC(=O)Nc2ccc3c(c2)OCCO3)nnc1-c1c[nH]c2ccccc12	16	-10	38*	3	-9	-16
CCCCN(C(=O)c1cc(S(=O)(=O)N2CCCCCC2)ccc1OC)c1c(N)n(CCC)c(=O)[nH]c1=O	-37	-6	22	0	25*	-14
CCc1nnc(NC(=O)CS(=O)(=O)Cc2ccccc2)s1	9	3	27	0	-25	-7
O=C(NCCCN1CCN(CCCNC(=O)c2cc([N+](=O)[O-])ccc2Cl)CC1)c1cc([N+](=O)[O-])ccc1Cl	24	3	72*	0	-12	1
O=C(NCC1CCCCC1)c1cc(-c2cc(F)ccc2OCC2CCCO2)n[nH]1 (stereo not drawn)	14	/	/	2	3	/
C=CCc1cc(Cl)ccc1OCCNCCCOC	5	-23	26	2	-10	-8
Fc1ccc2[nH]c3c(N4CCN(c5ccccc5)CC4)ncnc3c2c1	-5	68*	118*	11	27*	59*
O=C(NCc1ccccc1)C1CCCN1C(=O)Nc1ccccc1[N+](=O)[O-] (stereo not drawn)	-1	/	/	0	3	/
CC[C@H]1c2[nH]c3ccccc3c2C[C@H]2C(=O)N(c3ccc(F)cc3)C(=O)N21	-15	-32	8	1	24*	-16
NC(=O)c1ccsc1NC(=O)COC(=O)Cc1cccc2ccccc12	6	75*	39	9	29*	59*
O=C1NC[C@H](CCCCN2C[C@H](Cc3ccccc3)N(CCc3ccc(O)cc3)C(=O)C2=O)N(CCC2CCCCC2)C1=O	9	/	/	0	-11	/
CCCC[C@@]1(C2CCCC2)Cc2cc(OCC(=O)O)c(Cl)c(Cl)c2C1=O	9	-9	43*	0	-4	-17
COc1cccc(-n2c(N)cc(=O)nc2SCC(=O)N2CCN(c3ccccc3)CC2)c1	1	-14	8	1	-10	-8
O=C(CN1CCN(S(=O)(=O)c2ccccc2)CC1)N1CCc2ccccc21	19	-5	3	1	-2	-4
CCC(CC)C(=O)Nc1cccc(C(=O)Nc2ccc(S(=O)(=O)Nc3ccc(C)cc3)cc2)c1	3	55*	54*	2	7	10
O=C(CSCC(=O)Nc1ccc2ccccc2c1)NCc1ccccc1	18	-18	17	2	-8	-7
Cc1onc(-c2ccccc2Cl)c1C(=O)NCCn1c(C)cc2ccccc21	-7	7	46*	1	4	-3
NC(=O)c1oc2ccccc2c1NC(=O)c1ccc(F)cc1	-8	-10	16	0	27*	-16
